Results taken from ChEMBL document CHEMBL3286367, “Synthesis of new class of spirocarbocycle derivatives by multicomponent domino reaction and their evaluation for antimicrobial, anticancer activity and molecular docking studies” (2014).
Converted amounts (≈) assume the structure as drawn. The source made the active and inactive calls. The rule behind the calls is not given here.

Legend:
[1] = system: Staphylococcus aureus; assay: Antimicrobial activity against Staphylococcus aureus MTCC 96 assessed as zone of inhibition at 1 mg/disc after 24 hrs incubation by disc diffusion assay; assay type: functional
How it was run: (§1)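 Inocula grown in Mueller Hinton broth for 24 h at 37 °C and swabbed onto Mueller Hinton agar. Discs carried 1 mg compound each and stood 30 min at room temperature before 24 h incubation at 37 °C. Solvent as negative control. Inhibition zones recorded in mm; experiment done twice.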

[2] = system: Klebsiella aerogenes; assay: Antimicrobial activity against Enterobacter aerogenes MTCC 111 assessed as absence of visible growth after 48 to 72 hrs; assay type: functional
[3] = system: Shigella flexneri; assay: Antimicrobial activity against Shigella flexneri MTCC 1457 assessed as zone of inhibition at 1 mg/disc after 24 hrs incubation by disc diffusion assay; assay type: functional; how it was run: as §1
[4] = system: Shigella flexneri; assay: Antimicrobial activity against Shigella flexneri MTCC 1457 assessed as absence of visible growth after 24 hrs
[5] = system: Malassezia pachydermatis; assay: Antifungal activity against Malassezia pachydermatis assessed as zone of inhibition at 1 mg/disc after 48 hrs incubation by disc diffusion assay; assay type: functional
How it was run: (§2)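 Disc diffusion on Mueller Hinton agar with swabbed cultures, 1 mg compound per disc. Discs stood 30 min at room temperature for diffusion, then plates incubated 48 h at 28 °C. Solvent as negative control. Yeast pre-grown in Sabouraud dextrose broth at 28 °C for 48-72 h; filamentous fungal spores came from SDA slants grown 10 days at 28 °C. Zone diameters in mm; run twice.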

[6] = system: Salmonella typhimurium; assay: Antimicrobial activity against Salmonella typhimurium MTCC 1251 assessed as absence of visible growth after 48 to 72 hrs; assay type: functional, Salmonella enterica subsp. enterica serovar Typhimurium; conditions: Salmonella enterica
[7] = system: Micrococcus luteus; assay: Antimicrobial activity against Micrococcus luteus MTCC 106 assessed as zone of inhibition at 1 mg/disc after 24 hrs incubation by disc diffusion assay; assay type: functional; how it was run: as §1
[8] = system: Candida albicans; assay: Antifungal activity against Candida albicans MTCC 227 assessed as zone of inhibition at 1 mg/disc after 48 hrs incubation by disc diffusion assay; assay type: functional; how it was run: as §2
[9] = system: Klebsiella pneumoniae; assay: Antimicrobial activity against Klebsiella pneumonia MTCC 109 assessed as zone of inhibition at 1 mg/disc after 24 hrs incubation by disc diffusion assay; assay type: functional; how it was run: as §1
[10] = system: Salmonella typhimurium; assay: Antimicrobial activity against Salmonella typhimurium MTCC 1251 assessed as zone of inhibition at 1 mg/disc after 24 hrs incubation by disc diffusion assay; assay type: functional, Salmonella enterica subsp. enterica serovar Typhimurium; how it was run: as §1
[11] = system: Proteus vulgaris; assay: Antimicrobial activity against Proteus vulgaris MTCC 1771 assessed as absence of visible growth after 48 to 72 hrs; assay type: functional
[12] = system: Staphylococcus epidermidis; assay: Antimicrobial activity against Staphylococcus epidermidis MTCC 3615 assessed as zone of inhibition at 1 mg/disc after 24 hrs incubation by disc diffusion assay; assay type: functional; how it was run: as §1
[13] = system: Micrococcus luteus; assay: Antimicrobial activity against Micrococcus luteus MTCC 106 assessed as absence of visible growth after 48 to 72 hrs; assay type: functional
[14] = system: Staphylococcus aureus; assay: Antimicrobial activity against methicillin-resistant Staphylococcus aureus assessed as zone of inhibition at 1 mg/disc after 24 hrs incubation by disc diffusion assay; assay type: functional
How it was run: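 Inoculum grown in Mueller Hinton broth 24 h at 37°C, swabbed onto Mueller Hinton agar and dried 10 min. Discs loaded at 1 mg/disc, then 30 min at room temperature for diffusion. Plates incubated 24 h at 37°C. Solvent negative control; streptomycin positive control. Zone of inhibition read in mm; experiment done twice.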

[15] = system: Klebsiella aerogenes; assay: Antimicrobial activity against Enterobacter aerogenes MTCC 111 assessed as zone of inhibition at 1 mg/disc after 24 hrs incubation by disc diffusion assay; assay type: functional; how it was run: as §1
[16] = system: Klebsiella pneumoniae; assay: Antimicrobial activity against Klebsiella pneumonia MTCC 109 assessed as absence of visible growth after 24 hrs
[17] = system: Proteus vulgaris; assay: Antimicrobial activity against Proteus vulgaris MTCC 1771 assessed as zone of inhibition at 1 mg/disc after 24 hrs incubation by disc diffusion assay; assay type: functional; how it was run: as §1
[18] = system: Staphylococcus aureus; assay: Antimicrobial activity against Staphylococcus aureus MTCC 96 assessed as absence of visible growth after 48 to 72 hrs; assay type: functional
[19] = system: Staphylococcus epidermidis; assay: Antimicrobial activity against Staphylococcus epidermidis MTCC 3615 assessed as absence of visible growth after 48 to 72 hrs; assay type: functional
[20] = system: Staphylococcus aureus; assay: Antimicrobial activity against methicillin-resistant Staphylococcus aureus assessed as absence of visible growth after 48 to 72 hrs; assay type: functional
How it was run: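 Broth two-fold serial dilution in 96-well plates, 1000 to 7.81 µg/mL, compound dissolved in DMSO (2%). Inoculum grown in Mueller Hinton broth 24 h at 37°C. Streptomycin positive control. 5 µl of tested broth plated on MHA; MIC is the lowest concentration inhibiting visible growth on agar.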

[21] = system: Shigella flexneri; assay: Antimicrobial activity against Shigella flexneri MTCC 1457 assessed as absence of visible growth after 48 to 72 hrs; assay type: functional
[22] = system: Staphylococcus epidermidis; assay: Antimicrobial activity against Staphylococcus epidermidis MTCC 3615 assessed as absence of visible growth after 24 hrs
[23] = system: Klebsiella pneumoniae; assay: Antimicrobial activity against Klebsiella pneumonia MTCC 109 assessed as absence of visible growth after 48 to 72 hrs; assay type: functional

Row | SMILES | inhibition zone (IZ) [1] [mm] | MIC [2] [µg/mL] | inhibition zone (IZ) [3] [mm] | MIC [4] [µg/mL] | inhibition zone (IZ) [5] [mm] | MIC [6] [µg/mL] | inhibition zone (IZ) [7] [mm] | inhibition zone (IZ) [8] [mm] | inhibition zone (IZ) [9] [mm] | inhibition zone (IZ) [10] [mm] | MIC [11] [µg/mL] | inhibition zone (IZ) [12] [mm] | MIC [13] [µg/mL] | inhibition zone (IZ) [14] [mm] | inhibition zone (IZ) [15] [mm] | MIC [16] [µg/mL] | inhibition zone (IZ) [17] [mm] | MIC [18] [µg/mL] | MIC [20] [µg/mL] | MIC [22] [µg/mL] | other results
1 | N#CC1=C(N)[C@]2(C(=O)Nc3ccccc32)[C@@H](c2ccc(Br)cc2)[C@@H]2CCCC=C12 | 12 | 250 (≈ 560 µM) | 8 | 1000 (≈ 2240 µM) | 10 | 250 (≈ 560 µM) | 8 | 10 | 10 | 11 | 1000 (≈ 2240 µM) | 10 | 1000 (≈ 2240 µM) | 12 | 15 | 500 (≈ 1120 µM) | 9 | 250 (≈ 560 µM) | 250 (≈ 560 µM) |  | MIC [19]: 500 µg/mL (≈ 1120 µM)
2 | Cc1ccc([C@H]2[C@@H]3CCC=C3C(C#N)=C(N)C23C(=O)c2ccccc2C3=O)cc1 (relative stereo) | 17 | 250 (≈ 657 µM) | 13 |  | 13 | 500 (≈ 1310 µM) | 12 | 10 | 15 | 10 | 125 (≈ 329 µM) | 14 | 250 (≈ 657 µM) | 12 | 15 |  | 16 | 125 (≈ 329 µM) | 250 (≈ 657 µM) | 250 (≈ 657 µM) | MIC [21]: 250 µg/mL (≈ 657 µM); MIC [23]: 250 µg/mL (≈ 657 µM)
3 | Cc1ccc([C@H]2[C@@H]3CCCC=C3C(C#N)=C(N)C23C(=O)c2ccccc2C3=O)cc1 (relative stereo) | 10 | 250 (≈ 634 µM) | 8 |  | 11 | 250 (≈ 634 µM) | 9 | 10 | 15 | 14 | 500 (≈ 1270 µM) | 10 | 1000 (≈ 2540 µM) | 11 | 13 |  | 10 | 250 (≈ 634 µM) | 250 (≈ 634 µM) | 500 (≈ 1270 µM) | MIC [21]: 1000 µg/mL (≈ 2540 µM); MIC [23]: 250 µg/mL (≈ 634 µM)
4 | CN[C@@H]1[C@H](O[C@H]2[C@H](O[C@H]3[C@H](O)[C@@H](O)[C@H](N=C(N)N)[C@@H](O)[C@@H]3N=C(N)N)O[C@@H](C)[C@]2(O)C=O)O[C@@H](CO)[C@H](O)[C@H]1O [STREPTOMYCIN] | 14 | 25 (≈ 43 µM) | 30 | 6.25 (≈ 10.7 µM) |  | 30 (≈ 51.6 µM) | 26 |  | 20 | 18 | 6.25 (≈ 10.7 µM) | 26 | 6.25 (≈ 10.7 µM) | 30 | 22 |  | 30 | 6.25 (≈ 10.7 µM) | 6.25 (≈ 10.7 µM) |  | MIC [23]: 6.25 µg/mL (≈ 10.7 µM); MIC [19]: 6.25 µg/mL (≈ 10.7 µM)
5 | Cc1ccc([C@H]2[C@@H]3CCCC=C3C(C#N)=C(N)[C@]23C(=O)Nc2ccccc23)cc1 | 11 | 250 (≈ 655 µM) | 9 | 1000 (≈ 2620 µM) | 10 | 1000 (≈ 2620 µM) | 8 | 8 | 10 | 9 | 250 (≈ 655 µM) | 12 | 1000 (≈ 2620 µM) | 9 | 13 | 500 (≈ 1310 µM) | 12 | 250 (≈ 655 µM) | 1000 (≈ 2620 µM) | 250 (≈ 655 µM) | 
6 | N#CC1=C(N)C2(C(=O)c3ccccc3C2=O)[C@@H](c2ccccc2F)[C@@H]2CCC=C12 (relative stereo) | 14 | 250 (≈ 650 µM) | 10 | 250 (≈ 650 µM) |  | 250 (≈ 650 µM) | 12 |  | 15 | 12 | 250 (≈ 650 µM) | 17 | 250 (≈ 650 µM) | 16 | 15 | 250 (≈ 650 µM) | 14 | 250 (≈ 650 µM) | 125 (≈ 325 µM) | 125 (≈ 325 µM) | inhibition [5]: inactive; inhibition [8]: inactive
7 | N#CC1=C(N)C2(C(=O)c3ccccc3C2=O)[C@@H](c2cccs2)[C@@H]2CCCC=C12 (relative stereo) | 10 | 250 (≈ 647 µM) | 24 | 62.5 (≈ 162 µM) | 11 | 125 (≈ 323 µM) | 10 | 10 | 14 | 16 | 62.5 (≈ 162 µM) | 12 | 250 (≈ 647 µM) | 18 | 15 | 250 (≈ 647 µM) | 22 | 250 (≈ 647 µM) | 125 (≈ 323 µM) | 250 (≈ 647 µM) | 
8 | COc1ccc([C@H]2[C@@H]3CCCC=C3C(C#N)=C(N)C23C(=O)CCCC3=O)cc1 (relative stereo) | 14 | 250 (≈ 664 µM) | 19 | 125 (≈ 332 µM) | 9 | 250 (≈ 664 µM) | 21 | 10 | 16 | 11 | 125 (≈ 332 µM) | 13 | 250 (≈ 664 µM) | 15 | 14 |  | 17 | 250 (≈ 664 µM) | 250 (≈ 664 µM) |  | MIC [23]: 125 µg/mL (≈ 332 µM); MIC [19]: 250 µg/mL (≈ 664 µM)
9 | N#CC1=C(N)C2(C(=O)c3ccccc3C2=O)[C@@H](c2ccoc2)[C@@H]2CCCC=C12 (relative stereo) | 14 | 250 (≈ 675 µM) | 14 | 250 (≈ 675 µM) | 12 | 500 (≈ 1350 µM) | 18 | 13 | 12 | 10 | 250 (≈ 675 µM) | 12 | 125 (≈ 337 µM) | 13 | 15 | 250 (≈ 675 µM) | 15 | 250 (≈ 675 µM) | 250 (≈ 675 µM) | 250 (≈ 675 µM) | 
